Assay results taken from paper PMC4134686 (Journal of the American Chemical Society, 2013).

Key:
Test in all cases: isothermal titration calorimetry
Format in all cases: binding
BsSecA [1] = target: BsSecA (Bacillus subtilis, UniProt P28366)
Summary of the method: (§1)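 Full-length native-sequence SecA purified by ion-exchange, hydrophobic and gel-filtration chromatography, then dialysed >18 h against TKM (50 mM Tris-HCl pH 8.0, 50 mM KCl, 5 mM MgCl₂) with 3 buffer changes. Mg-ADP dissolved in final dialysate and titrated at 25 °C into 20 μM WT BsSecA, 30 μM E208Q BsSecA or 10 μM WT EcSecA.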

BsSecA [2] = target: BsSecA (Bacillus subtilis, UniProt P28366, E208Q)
Summary of the method: as §1

EcSecA = EcSecA (Escherichia coli, UniProt P10408)
Summary of the method: as §1

Nc1ncnc2c1ncn2[C@@H]1O[C@H](COP(=O)(O)OP(=O)(O)O)[C@@H](O)[C@H]1O [Mg-ADP]
Kd (BsSecA [1]): 180 ± 10 nM
Kd (BsSecA [2]): 7700 ± 300 nM
Kd (EcSecA): 62 ± 4 nM
